Data set [1] addresses T1, PTPN2 (Homo sapiens, UniProt P17706).
T1 sequence (P17706 1-415): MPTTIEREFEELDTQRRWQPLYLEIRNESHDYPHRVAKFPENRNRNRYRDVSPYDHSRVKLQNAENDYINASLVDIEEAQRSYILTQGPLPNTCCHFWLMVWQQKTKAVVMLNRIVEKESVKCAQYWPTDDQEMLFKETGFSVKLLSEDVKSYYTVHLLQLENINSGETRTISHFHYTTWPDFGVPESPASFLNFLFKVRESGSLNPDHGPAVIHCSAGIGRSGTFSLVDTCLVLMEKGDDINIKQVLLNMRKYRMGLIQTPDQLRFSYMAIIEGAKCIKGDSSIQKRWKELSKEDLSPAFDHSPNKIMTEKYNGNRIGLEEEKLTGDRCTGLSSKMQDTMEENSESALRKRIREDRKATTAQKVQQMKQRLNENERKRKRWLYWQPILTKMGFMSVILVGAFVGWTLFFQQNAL
The data set can be described thus: DARTS assay. It counts as binding. The following applies: 1 μM pretreatment 20 min, then trypsin on ice; PTPN2/trypsin 100:1.

Data set [2] deals with PTPN2-mediated dephosphorylation of STAT3 at Tyr-705. It counts as cell-based, human. The following applies: HEK 293 cells with FLAG-PTPN2, 1.5 μM 6 h, then IL-6 10 ng/ml 30 min. The gist of the method: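 HEK 293 cells transfected with FLAG-PTPN2 wild type or catalytically dead C216S plasmid using polyethylenimine. After 42 h, treated with test compound (1.5 μM) for 6 h, then IL-6 (10 ng/ml) for 30 min. Cells lysed in PTP lysis buffer. Immunoblots probed for phospho-STAT3 Tyr-705 and total STAT3, detected by ECL and quantified by densitometry relative to the IL-6-stimulated group.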

Data set [3] has as its target T2, DUSP18 (Homo sapiens, UniProt Q8NEJ0).
T2 sequence (Q8NEJ0 1-188): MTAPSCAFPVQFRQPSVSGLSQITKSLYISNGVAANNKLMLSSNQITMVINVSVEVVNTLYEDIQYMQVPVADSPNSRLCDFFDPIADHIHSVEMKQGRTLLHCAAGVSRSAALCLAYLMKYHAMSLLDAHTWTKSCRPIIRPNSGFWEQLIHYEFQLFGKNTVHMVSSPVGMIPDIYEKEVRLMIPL
Put plainly: In vitro phosphatase assay with OMFP as substrate. The format is biochemical. In short, it runs like this: (§1)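 His-tagged human PTPs expressed in E. coli BL21(DE3)-RIL (1 mM IPTG, 37°C, 3 h) and Ni-NTA purified. 100 nM enzyme in 30 mM Tris-HCl pH 7.0, 75 mM NaCl, 1 mM EDTA, 0.4 mM DTT, 0.132% BSA, 1% DMSO final. Test compound (water-dissolved; 0, 5, 10 μM) present; started with 100 μM OMFP; 30 min at 37°C. Fluorescence ex 495/em 535 nm; triplicates; IC50 by curve fitting.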

Data set [4] concerns the target T3, SSH3 (Homo sapiens, UniProt Q8TE77).
T3 sequence (Q8TE77 1-659): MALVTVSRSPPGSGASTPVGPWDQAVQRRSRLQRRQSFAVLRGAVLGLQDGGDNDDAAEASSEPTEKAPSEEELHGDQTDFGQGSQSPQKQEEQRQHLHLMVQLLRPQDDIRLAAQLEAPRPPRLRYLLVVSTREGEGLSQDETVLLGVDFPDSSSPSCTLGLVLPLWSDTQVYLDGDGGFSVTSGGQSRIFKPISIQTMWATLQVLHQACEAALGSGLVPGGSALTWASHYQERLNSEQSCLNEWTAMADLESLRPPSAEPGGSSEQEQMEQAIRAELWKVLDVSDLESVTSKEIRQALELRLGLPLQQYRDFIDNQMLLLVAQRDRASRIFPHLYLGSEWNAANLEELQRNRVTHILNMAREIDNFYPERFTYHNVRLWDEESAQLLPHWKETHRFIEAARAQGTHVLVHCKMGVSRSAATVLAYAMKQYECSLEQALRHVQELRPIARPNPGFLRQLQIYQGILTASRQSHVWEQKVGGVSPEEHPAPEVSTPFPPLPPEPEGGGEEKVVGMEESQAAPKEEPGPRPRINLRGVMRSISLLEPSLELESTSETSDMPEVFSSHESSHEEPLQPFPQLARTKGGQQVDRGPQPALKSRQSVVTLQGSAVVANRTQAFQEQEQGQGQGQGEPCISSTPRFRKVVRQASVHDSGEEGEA
Put plainly: In vitro phosphatase assay with OMFP as substrate. It counts as biochemical. In short, it runs like this: as §1

Data set [5] deals with DUSP3 (Homo sapiens, UniProt P51452). The data set can be described thus: In vitro phosphatase assay with OMFP as substrate. It counts as biochemical. The gist of the method:
as §1

The target of data set [6] is T4, Laforin (Homo sapiens, UniProt O95278).
T4 sequence (O95278 1-331): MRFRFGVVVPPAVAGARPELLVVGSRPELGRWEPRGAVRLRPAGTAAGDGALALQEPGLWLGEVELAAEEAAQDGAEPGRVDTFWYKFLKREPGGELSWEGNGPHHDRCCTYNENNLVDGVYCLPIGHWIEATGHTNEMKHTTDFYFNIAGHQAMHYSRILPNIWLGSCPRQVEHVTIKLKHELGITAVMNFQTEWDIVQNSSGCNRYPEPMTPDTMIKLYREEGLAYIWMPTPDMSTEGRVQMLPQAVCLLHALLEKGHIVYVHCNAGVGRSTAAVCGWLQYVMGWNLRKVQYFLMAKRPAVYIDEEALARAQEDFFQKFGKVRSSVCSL
Put plainly: In vitro phosphatase assay with OMFP as substrate. It counts as biochemical. The gist of the method: as §1

The target of data set [7] is T1, PTPN2. The data set can be described thus: Kinetic analysis. The format is biochemical.
The target of data set [8] is T5, Cdc25B (Homo sapiens, UniProt P30305).
T5 sequence (P30305 1-580): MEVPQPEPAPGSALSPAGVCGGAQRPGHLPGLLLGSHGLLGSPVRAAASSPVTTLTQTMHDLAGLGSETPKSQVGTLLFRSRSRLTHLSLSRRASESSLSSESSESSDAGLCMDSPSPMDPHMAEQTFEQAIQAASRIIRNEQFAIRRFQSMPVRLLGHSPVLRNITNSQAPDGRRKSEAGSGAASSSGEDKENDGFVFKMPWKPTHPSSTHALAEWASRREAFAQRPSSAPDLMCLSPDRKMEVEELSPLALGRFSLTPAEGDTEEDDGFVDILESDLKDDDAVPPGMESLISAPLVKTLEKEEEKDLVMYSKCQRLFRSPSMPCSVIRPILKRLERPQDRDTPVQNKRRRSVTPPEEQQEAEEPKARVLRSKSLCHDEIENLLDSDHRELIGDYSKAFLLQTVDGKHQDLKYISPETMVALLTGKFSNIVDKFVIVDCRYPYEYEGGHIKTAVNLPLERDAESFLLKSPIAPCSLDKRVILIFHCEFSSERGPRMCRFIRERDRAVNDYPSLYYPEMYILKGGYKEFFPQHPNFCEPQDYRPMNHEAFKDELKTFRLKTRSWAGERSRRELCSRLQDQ
Put plainly: In vitro phosphatase assay with OMFP as substrate. The format is biochemical. In short, it runs like this:
as §1

Data set [9] concerns HEK 293 cells. Put plainly: Cell viability assay. The following applies: 6 h, up to 1.5 μM (tested 1, 1.5, 2, 3 μM). The format is cell-based, human. In short, it runs like this:
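HEK 293 cells grown in DMEM with 10% FBS and 1% penicillin/streptomycin under 5% CO2. Seeded at 1.5 × 10^6 cells/well and left overnight, then exposed to test compound (1, 1.5, 2, 3 μM) for 6 h. Water-soluble tetrazolium reagent added for 1 h at 37°C; absorbance read at 450 nm against a 650 nm reference. Mean ± SEM of three independent experiments; Student's t-test versus untreated.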

The target in data set [10] is T6, DUSP23 (Homo sapiens, UniProt Q9BVJ7).
T6 sequence (Q9BVJ7 1-150): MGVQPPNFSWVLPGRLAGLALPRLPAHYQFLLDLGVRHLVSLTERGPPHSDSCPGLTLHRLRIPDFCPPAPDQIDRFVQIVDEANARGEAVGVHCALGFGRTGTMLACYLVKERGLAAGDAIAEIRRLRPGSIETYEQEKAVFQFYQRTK
Put plainly: In vitro phosphatase assay with OMFP as substrate. It counts as biochemical. The gist of the method: as §1

In data set [11] the target is T7, DUSP8 (Homo sapiens, UniProt Q13202).
T7 sequence (Q13202 1-625): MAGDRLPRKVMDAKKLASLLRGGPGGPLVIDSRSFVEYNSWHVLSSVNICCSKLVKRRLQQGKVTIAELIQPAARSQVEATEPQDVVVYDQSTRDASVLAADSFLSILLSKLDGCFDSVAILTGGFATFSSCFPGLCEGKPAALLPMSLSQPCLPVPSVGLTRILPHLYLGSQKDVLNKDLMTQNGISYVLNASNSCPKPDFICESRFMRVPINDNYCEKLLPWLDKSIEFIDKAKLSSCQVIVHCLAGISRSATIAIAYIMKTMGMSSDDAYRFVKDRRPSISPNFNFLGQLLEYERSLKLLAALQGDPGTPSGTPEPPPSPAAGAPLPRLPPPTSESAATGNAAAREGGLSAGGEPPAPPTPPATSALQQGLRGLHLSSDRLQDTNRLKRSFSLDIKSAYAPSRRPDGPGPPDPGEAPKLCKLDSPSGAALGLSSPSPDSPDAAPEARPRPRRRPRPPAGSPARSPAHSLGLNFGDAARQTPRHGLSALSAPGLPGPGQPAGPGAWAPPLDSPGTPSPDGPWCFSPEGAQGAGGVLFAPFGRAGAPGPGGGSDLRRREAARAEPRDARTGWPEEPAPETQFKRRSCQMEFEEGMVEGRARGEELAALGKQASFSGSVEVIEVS
Put plainly: In vitro phosphatase assay with OMFP as substrate. The format is biochemical. The gist of the method: as §1

Data set [12] addresses T8, CD45 (Homo sapiens, UniProt P08575).
T8 sequence (P08575 653-912 limits assumed): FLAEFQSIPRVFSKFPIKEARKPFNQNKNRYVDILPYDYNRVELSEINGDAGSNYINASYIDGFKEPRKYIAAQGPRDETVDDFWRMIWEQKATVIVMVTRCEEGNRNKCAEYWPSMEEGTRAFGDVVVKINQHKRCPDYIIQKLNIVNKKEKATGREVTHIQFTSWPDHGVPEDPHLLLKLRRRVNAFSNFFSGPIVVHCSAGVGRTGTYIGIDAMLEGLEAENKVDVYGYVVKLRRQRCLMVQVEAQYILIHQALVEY
The data set can be described thus: In vitro phosphatase assay with OMFP as substrate. The format is biochemical. The gist of the method:
as §1

Data set [13] addresses PTEN (Homo sapiens, UniProt P60484). The data set can be described thus: In vitro phosphatase assay with OMFP as substrate. The format is biochemical. In short, it runs like this:
as §1

What is called IC50 is the point on the concentration scale where inhibition reaches its midpoint. Read a high IC50 as a need for much substance. One may read the Ki as the dissociation constant of the complex between target and ligand, obtained from inhibition or displacement. Lower therefore signals tighter binding.

Chain of PTEN (P60484 whole entry, species assumed): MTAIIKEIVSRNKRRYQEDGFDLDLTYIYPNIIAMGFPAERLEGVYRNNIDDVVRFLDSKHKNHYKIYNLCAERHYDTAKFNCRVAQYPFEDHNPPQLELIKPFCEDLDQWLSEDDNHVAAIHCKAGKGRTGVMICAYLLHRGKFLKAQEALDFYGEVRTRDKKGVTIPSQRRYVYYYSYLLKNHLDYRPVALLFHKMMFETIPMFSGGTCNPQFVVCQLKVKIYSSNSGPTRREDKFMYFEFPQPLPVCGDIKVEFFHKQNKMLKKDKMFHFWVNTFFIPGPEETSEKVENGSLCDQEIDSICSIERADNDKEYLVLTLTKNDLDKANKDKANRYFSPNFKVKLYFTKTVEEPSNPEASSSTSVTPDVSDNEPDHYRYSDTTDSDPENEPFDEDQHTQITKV
Chain of DUSP3 (P51452 whole entry, species assumed): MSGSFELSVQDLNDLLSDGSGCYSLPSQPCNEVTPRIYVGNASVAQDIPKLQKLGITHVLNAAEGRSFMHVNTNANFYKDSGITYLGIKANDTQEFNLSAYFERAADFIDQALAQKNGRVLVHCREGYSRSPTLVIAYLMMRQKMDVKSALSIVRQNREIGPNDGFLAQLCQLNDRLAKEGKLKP

As for `O=S(=O)(F)Cc1ccccc1` [PMSF, phenylmethylsulfonyl fluoride], the “Proteolysis of PTPN2 by trypsin (DARTS)” value in data set [1] was “decreased”.
For `CC(C)(C)C(=O)Nc1ccc2c(c1)C(=O)C(=O)c1ccccc1-2` [PTP inhibitor XIX, N-[9, 10-dioxo-9, 10-dihydro-phenanthren-2-yl]-2,2-dimethyl-propionamide], in data set [2], the “PTPN2-mediated dephosphorylation of STAT3 at Tyr-705” value is recorded as “inhibited”. Further, the IC50 in data set [3] was greater than 50 µM; in data set [4], greater than 50 µM; in [5], greater than 50 µM; in data set [6] it was greater than 100 µM; in data set [8] it was greater than 50 µM; in data set [10], greater than 50 µM. In addition, the IC50 in data set [11] was greater than 50 µM; in data set [12] it was 0.86 ± 0.03 µM; in data set [13], 1.78 ± 0.34 µM. The compound further yielded an inhibition constant (Ki) in data set [7] of 0.76 ± 0.08 µM. The “Cytotoxic effects (cell viability)” value in [9] was “no apparent cytotoxic effects”.

The record behind these values is publication PMC5498144 (BMB Reports, 2017).
